Drawing on ChEMBL document CHEMBL1154135, “Macaflavanones A-G, prenylated flavanones from the leaves of Macaranga tanarius” (J Nat Prod, 2008), this text covers IC50 and Activity for 8 molecules.

Active and inactive are the calls of the source. The calls are words filed in the database; no cut-off is given here.

The subject of one assay is KB. The assay is described as follows: Cytotoxicity against human KB cells after 72 hrs by MTT assay. The class given is functional, cell-based. The method in brief: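 KB cells seeded at 3 × 10^3 cells/well in DMEM with 10% FBS, amphotericin B (0.5 µg/ml) and kanamycin sulfate (100 µg/mL), 37 °C, 5% CO2. After 24 h, samples in 10% DMSO added; incubated 72 h. MTT (0.5 mg/mL) added for 1.5 h, formazan dissolved in DMSO, absorbance at 540 nm minus 620 nm. % inhibition vs control; etoposide positive control; means with SD, triplicate.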

Another assay concerns A549. The assay is described as follows: Cytotoxicity against human A549 cells after 72 hrs by MTT assay. Format: functional, cell-based. Particulars: for IC50: A549, 72 h. The method in brief: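 A549 cells exposed 72 h to samples added in 10% DMSO after a 24 h pre-culture at 37 °C, 5% CO2. MTT (0.5 mg/mL) in DMEM for 1.5 h, formazan dissolved in DMSO, absorbance at 540 nm minus 620 nm. % inhibition relative to untreated control gives IC50; etoposide positive control; means with SD from triplicate experiments.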

In the case of `CC(C)=CCC[C@]1(C)CCc2c([C@@H]3CC(=O)c4c(cc(O)c(CC=C(C)C)c4O)O3)ccc(O)c2O1` [MACAFLAVANONE G], the IC50 in the assay with KB was 12.3 µM; with A549, 13.4 µM.
As for `CC(C)=CCC[C@@]1(C)CCc2c([C@@H]3CC(=O)c4c(cc(O)c(CC=C(C)C)c4O)O3)ccc(O)c2O1`, the result in the assay on KB and with A549 was inactive.
In the case of `CC(C)=CCC[C@@]1(C)C=Cc2c([C@@H]3CC(=O)c4c(cc(O)c(CC=C(C)C)c4O)O3)ccc(O)c2O1`, the outcome in the assay on KB and with A549 was inactive.
Turning to `CC(C)=C/C=C/[C@@]1(C)CCc2c([C@@H]3CC(=O)c4c(cc(O)c(CC=C(C)C)c4O)O3)ccc(O)c2O1`, the result in the assay with KB and in the assay with A549 was inactive.
`CC(C)=CCC/C(C)=C/Cc1c([C@@H]2CC(=O)c3c(cc4c(c3O)C=CC(C)(C)O4)O2)ccc(O)c1O`: the outcome in the assay on KB and in the assay on A549 was inactive.
In the case of `CC(C)=C/C=C/[C@]1(C)CCc2c([C@@H]3CC(=O)c4c(cc(O)c(CC=C(C)C)c4O)O3)ccc(O)c2O1`, the outcome in the assay with KB and in the assay with A549 was inactive.
Regarding `COc1cc([C@@H]2c3cc4c(cc3[C@@H](O[C@@H]3O[C@@H]5CO[C@@H](C)O[C@H]5[C@H](O)[C@H]3O)[C@H]3COC(=O)[C@H]23)OCO4)cc(OC)c1O` [ETOPOSIDE], the figures for the IC50 with KB and with A549 were 1.25 µM and 8.37 µM, respectively.
Regarding `CC(C)=CCC/C(C)=C/Cc1c([C@@H]2CC(=O)c3c(cc4c(c3O)CCC(C)(C)O4)O2)ccc(O)c1O`, the outcome in the assay on KB and with A549 was inactive.
